In ChEMBL document CHEMBL1155789, “Design, synthesis, and evaluation of 3C protease inhibitors as anti-enterovirus 71 agents” (Bioorg Med Chem, 2008):
Activity calls are given as the source filed them. The calls are words filed in the database; no cut-off is given here.

Experiments:
[1] = system: Echovirus E6; test: Antiviral activity against Human echovirus 6; type: functional, organism-based; conditions: Enterovirus B
[2] = system: Echovirus E9; test: Antiviral activity against Human echovirus 9; type: functional, organism-based; conditions: Enterovirus B
[3] = system: RD; test: Cytotoxicity against human RD cells; type: cell-based
[4] = system: RD; test: Inhibition of Human enterovirus 71 TW/2231/98 recombinant protease 3C in human RD cells at 0.01 to 1 uM after 48 hrs by Western blotting; type: cell-based; conditions: Enterovirus A71
Summary of the method: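 Confluent RD cells in DMEM with 10% fetal calf serum were infected with EV71 TW/2231/98 at MOI 0.01 with or without compound at 0.01–1 μM. After 48 h, total lysates were run on 12% SDS–PAGE and blotted with mouse monoclonal anti-3C and anti-β-actin antibodies. Detection used an HRP anti-mouse secondary (1:2000) and ECL.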

[5] = Inhibition of Human enterovirus 71 TW/2231/98 recombinant protease 3C expressed in Escherichia coli JM109 competent cells; set-up: species or system Enterovirus A71
Summary of the method: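 His-tagged EV71 3C protease expressed in E. coli […] and purified on Ni–NTA. Fluorescence read at 538 nm with excitation at 355 nm. Initial velocities over the first 5 min were plotted against inhibitor concentration and fitted to a hyperbolic activity equation to give IC50.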

[6] = system: Enterovirus A71; test: Antiviral activity against Human enterovirus 71 in human rhabdomyosarcoma cells assessed as virus-induced cell death after 72 hrs; type: functional, organism-based; conditions: Enterovirus A
Summary of the method: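 RD cells seeded at 1.1×10^5 cells/mL in DMEM with 10% FBS, grown 24-30 h at 37 °C to about 90% confluence. Virus (100 TCID50) mixed with test compound was adsorbed 1 h at 35 °C, then overlaid with DMEM, 2% FBS, 0.1% DMSO for 72 h at 35 °C. Formaldehyde fixation, crystal violet stain, A570. EC50 is 50% reduction of virus-induced cell death versus virus control. Triplicate, at least twice.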

[7] = Selectivity index, ratio of CC50 for human RD cells to EC50 for Human enterovirus 71; type: toxicity, cell-based; conditions: for selectivity ratio: RD cells, read-out: Ratio CC50/EC50
[8] = system: Enterovirus A71; test: (§1) Inhibition of Human enterovirus 71 TW/2231/98 recombinant protease 3C expressed in Escherichia coli JM109 competent cells by time dependent assay
Summary of the method: (§2)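 Time-dependent inactivation: 0.5 μM 3C protease incubated with 1–10 μM inhibitor in the fluorogenic peptide assay (10 mM MES pH 6.5, 25 °C). Activity loss versus incubation time was fitted to a single exponential to give kobs. Half-life (ln2/kobs) was replotted against reciprocal inhibitor concentration to give kinact and Ki.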

[9] = as §1; set-up: species or system Enterovirus A71; summary of the method: as §2

IC50 [5]	Compound	CC50 [3]	EC50 [6]	further results
< 0.5 µM	Cc1ccc(/C=C/C(=O)N[C@@H](Cc2ccccc2)C(=O)N[C@H](C=O)C[C@@H]2CCNC2=O)cc1	> 25 µM	26 nM	Activity [4]: Active; selectivity ratio [7]: > 1000
8.2 µM	CCOC(=O)/C=C/[C@H](C[C@@H]1CCNC1=O)NC(=O)[C@H](Cc1ccccc1)NC(=O)/C=C/c1ccc(N(C)C)cc1	21.4 µM	2900 nM	Kinact [8]: 0.077 min⁻¹; Ki [9]: 2600 nM
10.6 µM	CCOC(=O)/C=C/[C@H](C[C@@H]1CCNC1=O)NC(=O)[C@H](Cc1ccccc1)NC(=O)/C=C/c1ccc2c(c1)OCO2	> 25 µM	1800 nM	–
< 0.5 µM	Cc1cc(/C=C/C(=O)N[C@@H](Cc2ccccc2)C(=O)N[C@H](C=O)C[C@@H]2CCNC2=O)no1	> 25 µM	940 nM	–

Continued, molecule first:

Compound	IC50 [5]	CC50 [3]	EC50 [6]	further results
CCOC(=O)/C=C/[C@H](C[C@@H]1CCNC1=O)NC(=O)[C@@H](CC(=O)[C@@H](NC(=O)c1cc(C)on1)C(C)C)Cc1ccc(F)cc1 [RUPINTRIVIR]	–	–	–	EC50 [1]: 43 nM; EC50 [2]: 15 nM
CN(C)c1ccc(/C=C/C(=O)N[C@@H](Cc2ccccc2)C(=O)N[C@H](C=O)C[C@@H]2CCNC2=O)cc1	< 0.5 µM	> 25 µM	18 nM	selectivity ratio [7]: > 1000
O=C[C@H](C[C@@H]1CCNC1=O)NC(=O)[C@H](Cc1ccccc1)NC(=O)/C=C/c1ccc2c(c1)OCO2	< 0.5 µM	> 25 µM	160 nM	–
O=C[C@H](C[C@@H]1CCNC1=O)NC(=O)[C@H](Cc1ccccc1)NC(=O)/C=C/c1ccc(Cl)cc1F	< 0.5 µM	5.1 µM	7 nM	Ratio CC50/EC50 ([7]; rd): 714
CCOC(=O)/C=C/[C@H](C[C@@H]1CCNC1=O)NC(=O)[C@H](Cc1ccccc1)NC(=O)OC(C)(C)C	> 20 µM	–	> 20000 nM	–
O=C[C@H](C[C@@H]1CCNC1=O)NC(=O)[C@H](Cc1ccccc1)NC(=O)OCc1ccccc1	< 0.5 µM	23.6 µM	31 nM	–
O=C[C@H](C[C@@H]1CCNC1=O)NC(=O)[C@H](Cc1ccccc1)NC(=O)/C=C/c1ccccc1	< 0.5 µM	> 25 µM	96 nM	–
CCOC(=O)/C=C/[C@H](C[C@@H]1CCNC1=O)NC(=O)[C@H](Cc1ccccc1)NC(=O)/C=C/c1ccccc1	10 µM	8 µM	1300 nM	–
